# Assay results: ChEMBL document CHEMBL1671683, “Activity of linezolid in an in vitro pharmacokinetic-pharmacodynamic model using different dosages and Staphylococcus aureus and Enterococcus faecalis strains with and without a hypermutator phenotype” (Antimicrob Agents Chemother, 2010)
# Key:
# Enterococcus faecalis [1] = assay: Bactericidal activity against 13 hrs peripheral compartment culture samples of Enterococcus faecalis Ef1497 in two-compartment pharmacokinetic/pharmacodynamic model assessed as effect on bacterial count at 600 mg, bid administered as 0.5 hr infusion; assay type: functional
# Procedure, shortened: (§1)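 An 18-h culture concentrated 50-fold was injected into the peripheral compartment 3 h pre-sampling (~10^8 CFU/ml E. faecalis, 10^9 S. aureus). Counts came from dilution plating (detection limit 2–3 log10 CFU/ml), expressed as Δlog CFU/ml from treatment start. Run in duplicate.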
# [2] = Tmax in two-compartment pharmacokinetic/pharmacodynamic model at 600 mg, bid administered as 0.5 hr infusion over 24 hrs; assay type: ADME, organism-based; settings: iv
# [3] = Volume of distribution at steady state in two-compartment pharmacokinetic/pharmacodynamic model at 400 mg, bid administered as 0.5 hrs infusion; assay type: ADME, organism-based; settings: iv, read-out: Vdss
# Staphylococcus aureus [4] = assay: Bactericidal activity against 13 hrs peripheral compartment culture samples of Staphylococcus aureus RN4220 in two-compartment pharmacokinetic/pharmacodynamic model assessed as effect on bacterial count at 600 mg, bid administered as 0.5 hr infusion; assay type: functional; procedure, shortened: as §1
# [5] = Residual concentration at the end of the administration interval in two-compartment pharmacokinetic/pharmacodynamic model at 200 mg, bid administered as 0.5 hr infusion over 24 hrs; assay type: ADME; settings: in vivo, iv
# in vitro = settings: two-compartment pharmacokinetic/pharmacodynamic model, iv, 200 mg
# Staphylococcus aureus [6] = assay: Bactericidal activity against 0.5 hrs peripheral compartment culture samples of Staphylococcus aureus RN4220 in two-compartment pharmacokinetic/pharmacodynamic model assessed as effect on bacterial count at 600 mg, bid administered as 0.5 hr infusion; assay type: functional
# Procedure, shortened: (§2)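 Two-compartment hollow-fibre model in cation-adjusted, protein-free MH broth, 37°C. Linezolid given as simulated 0.5-h infusion twice daily. Inoculum grown 18 h, concentrated 50-fold and placed in the peripheral compartment 3 h before t0. Peripheral samples at set times counted by dilution plating. First 10-fold dilution not plated, limiting detection to 2–3 log10 CFU/ml. Δlog CFU/ml taken from t0 count. Duplicates.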
# Enterococcus faecalis [7] = assay: Bactericidal activity against 1 hr peripheral compartment culture samples of Enterococcus faecalis ATCC 29212 in two-compartment pharmacokinetic/pharmacodynamic model assessed as effect on bacterial count at 600 mg, bid administered as 0.5 hr infusion; assay type: functional; procedure, shortened: as §2
# [8] = test system: Staphylococcus aureus subsp. aureus RN4220; assay: ABBC (0 to 24 hrs) in Staphylococcus aureus RN4220 in two-compartment pharmacokinetic/pharmacodynamic model at 600 mg, bid administered as 0.5 hr infusion for 2 days
# Procedure, shortened: (§3)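 Hollow-fibre two-compartment model in cation-adjusted, protein-free MH broth at 37°C. Human total-plasma linezolid profile simulated as 0.5-h infusion every 12 h for 48 h. Concentrated 18-h culture injected into the peripheral compartment 3 h before first sample, giving about 10^8 (E. faecalis) or 10^9 (S. aureus) CFU/ml. Viable counts by dilution plating over 0–24 h. Area indices calculated versus growth control curve. Duplicate runs.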
# Enterococcus faecalis [9] = assay: Bactericidal activity against 1 hr peripheral compartment culture samples of Enterococcus faecalis Ef1497 MutM3 in two-compartment pharmacokinetic/pharmacodynamic model assessed as effect on bacterial count at 600 mg, bid administered as 0.5 hr infusion; assay type: functional; procedure, shortened: as §2
# [10] = Elimination half-life in healthy human at 600 mg, iv, bid administered as 0.5 hr infusion; assay type: ADME, organism-based; settings: in vivo, read-out: beta t1/2 (converted)
# Staphylococcus aureus [11] = assay: Bactericidal activity against 24 hrs peripheral compartment culture samples of Staphylococcus aureus RN4220 MutS2 in two-compartment pharmacokinetic/pharmacodynamic model assessed as effect on bacterial count at 600 mg, bid administered as 0.5 hr infusion; assay type: functional; procedure, shortened: as §1
# Enterococcus faecalis [12] = assay: Bactericidal activity against 12 hrs peripheral compartment culture samples of Enterococcus faecalis Ef1497 in two-compartment pharmacokinetic/pharmacodynamic model assessed as effect on bacterial count at 800 mg, bid administered as 0.5 hr infusion; assay type: functional; procedure, shortened: as §1
# Enterococcus faecalis [13] = assay: Bactericidal activity against 0.5 hrs peripheral compartment culture samples of Enterococcus faecalis Ef1497 MutM3 in two-compartment pharmacokinetic/pharmacodynamic model assessed as effect on bacterial count at 200 mg, bid administered as 0.5 hr infusion; assay type: functional; procedure, shortened: as §2
# Enterococcus faecalis [14] = assay: Bactericidal activity against 24 hrs peripheral compartment culture samples of Enterococcus faecalis Ef1497 in two-compartment pharmacokinetic/pharmacodynamic model assessed as effect on bacterial count at 800 mg, bid administered as 0.5 hr infusion; assay type: functional; procedure, shortened: as §1
# Enterococcus faecalis [15] = assay: AUBC (0 to 24 hrs) in Enterococcus faecalis ATCC 29212 in two-compartment pharmacokinetic/pharmacodynamic model at 200 mg, bid administered as 0.5 hr infusion for 2 days; assay type: functional; procedure, shortened: as §3
# Enterococcus faecalis [16] = assay: Bactericidal activity against 14 hrs peripheral compartment culture samples of Enterococcus faecalis ATCC 29212 in two-compartment pharmacokinetic/pharmacodynamic model assessed as effect on bacterial count at 600 mg, bid administered as 0.5 hr infusion; assay type: functional; procedure, shortened: as §1
# [17] = Total clearance in two-compartment pharmacokinetic/pharmacodynamic model at 200 mg, bid administered as 0.5 hr infusion over 24 hrs; assay type: ADME, organism-based; settings: in vivo, iv
# Enterococcus faecalis [18] = assay: T>MIC in Enterococcus faecalis ATCC 29212 in two-compartment pharmacokinetic/pharmacodynamic model at 600 mg, bid administered as 0.5 hr infusion for 2 days; assay type: functional
# Enterococcus faecalis [19] = assay: Bactericidal activity against 12 hrs peripheral compartment culture samples of Enterococcus faecalis ATCC 29212 in two-compartment pharmacokinetic/pharmacodynamic model assessed as effect on bacterial count at 200 mg, bid administered as 0.5 hr infusion; assay type: functional; procedure, shortened: as §2
# [20] = Total clearance in two-compartment pharmacokinetic/pharmacodynamic model at 200 mg, bid administered as 0.5 hrs infusion; assay type: ADME, organism-based; settings: iv
# Enterococcus faecalis [21] = assay: Bactericidal activity against 14 hrs peripheral compartment culture samples of Enterococcus faecalis Ef1497 MutM3 in two-compartment pharmacokinetic/pharmacodynamic model assessed as effect on bacterial count at 600 mg, bid administered as 0.5 hr infusion; assay type: functional; procedure, shortened: as §1
# [22] = Tmax in two-compartment pharmacokinetic/pharmacodynamic model at 800 mg, bid administered as 0.5 hr infusion over 24 hrs; assay type: ADME, organism-based; settings: iv
# Enterococcus faecalis [23] = assay: Bactericidal activity against 1 hr peripheral compartment culture samples of Enterococcus faecalis Ef1497 MutM3 in two-compartment pharmacokinetic/pharmacodynamic model assessed as effect on bacterial count at 200 mg, bid administered as 0.5 hr infusion; assay type: functional; procedure, shortened: as §2
# [24] = Tmax in two-compartment pharmacokinetic/pharmacodynamic model at 600 mg, bid administered as 0.5 hrs infusion; assay type: ADME, organism-based; settings: iv
# Procedure, shortened: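 Two-compartment in vitro hollow-fibre model in cation-adjusted, protein-free Mueller-Hinton broth at 37°C. Human total-plasma linezolid profile simulated as 0.5-h infusion every 12 h for 48 h, computer-controlled syringe pump into central compartment. […] Peripheral samples assayed by validated HPLC-UV (quantification limit 0.39 μg/ml). Tmax read directly from concentration-time profiles. Run in duplicate.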
# Enterococcus faecalis [25] = assay: T>MIC in Enterococcus faecalis Ef1497 in two-compartment pharmacokinetic/pharmacodynamic model at 800 mg, bid administered as 0.5 hr infusion for 2 days; assay type: functional
# [26] = Volume of distribution at steady state in two-compartment pharmacokinetic/pharmacodynamic model at 800 mg, bid administered as 0.5 hrs infusion; assay type: ADME, organism-based; settings: iv, read-out: Vdss
smiles,measurement,setting,value
CC(=O)NC[C@H]1CN(c2ccc(N3CCOCC3)c(F)c2)C(=O)O1 [LINEZOLID],log10CFU/ml,Enterococcus faecalis [1],0.09
same,Tmax,[2],30 min
same,Vd,[3],112 L
same,log10CFU/ml,Staphylococcus aureus [4],-0.22
same,Drug uptake,[5],0.31 µg/mL
same,half-life,in vitro,376 min
same,log10CFU/ml,Staphylococcus aureus [6],-0.04
same,log10CFU/ml,Enterococcus faecalis [7],-0.12
same,ABBC,[8],-1.21 log10CFU/ml.hr
same,log10CFU/ml,Enterococcus faecalis [9],-0.01
same,half-life,[10],306 min
same,log10CFU/ml,Staphylococcus aureus [11],0.52
same,log10CFU/ml,Enterococcus faecalis [12],-0.16
same,log10CFU/ml,Enterococcus faecalis [13],-0.009
same,log10CFU/ml,Enterococcus faecalis [14],-0.04
same,AUBC,Enterococcus faecalis [15],214 log10CFU/ml.hr
same,log10CFU/ml,Enterococcus faecalis [16],0.18
same,clearance,[17],252 mL/min
same,fT>MIC,Enterococcus faecalis [18],69.1%
same,log10CFU/ml,Enterococcus faecalis [19],0.14
same,clearance,[20],248 mL/min
same,log10CFU/ml,Enterococcus faecalis [21],0.28
same,Tmax,[22],30 min
same,log10CFU/ml,Enterococcus faecalis [23],0.02
same,Tmax,[24],30 min
same,fT>MIC,Enterococcus faecalis [25],80.9%
same,Vd,[26],104 L
